The EC50 is the concentration needed to bring the measured effect to its halfway point.

Experiment [1] addresses T1, Adenosine receptor A3 (Rattus norvegicus, UniProt P28647).
T1 sequence (P28647 whole entry): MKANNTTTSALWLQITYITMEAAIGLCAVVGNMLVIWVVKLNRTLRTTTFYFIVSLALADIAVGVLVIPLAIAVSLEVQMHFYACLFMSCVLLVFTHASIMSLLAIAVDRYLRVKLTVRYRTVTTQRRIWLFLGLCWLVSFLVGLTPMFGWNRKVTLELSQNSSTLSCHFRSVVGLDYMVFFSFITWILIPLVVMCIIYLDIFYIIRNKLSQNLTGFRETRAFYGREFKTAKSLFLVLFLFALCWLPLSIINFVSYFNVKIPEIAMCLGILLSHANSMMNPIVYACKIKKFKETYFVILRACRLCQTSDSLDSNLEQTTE
The experiment is described as follows: Antagonist activity at rat A3AR expressed in CHO cells assessed as reduction in NECA-induced inhibition of forskolin-stimulated cAMP accumulation at 3 uM incubated for 2 hrs by fluorescence based assay. In outline: (§1)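 CHO cells stably expressing rat A3 AR, seeded at 150,000-200,000 cells/well. Cells washed, then held 2 h at 37 °C in HBSS with 20 mM HEPES (pH 7.3) and 2 U/ml adenosine deaminase. Forskolin (10 μM) plus NECA concentration series added at 36.5 °C, with or without test compound. Stopped by hot lysis solution (90 °C, 4 mM Na2EDTA, Triton X-100). Data normalized to forskolin (100%) and buffer (0%). KB calculated, n=3.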
For orientation: Cyclic AMP is a second messenger, typically raised through Gs and lowered through Gi signalling.

For experiment [2], the target named is T1, Adenosine receptor A3. Put plainly: Antagonist activity at rat A3AR expressed in CHO cells assessed as reduction in NECA-induced inhibition of forskolin-stimulated cAMP accumulation incubated for 2 hrs by fluorescence based assay. A digest of the protocol:
as §1

Experiment [3] addresses T1, Adenosine receptor A3. Put plainly: Antagonist activity at rat A3AR expressed in CHO cells assessed as reduction in NECA-induced inhibition of forskolin-stimulated cAMP accumulation at 10 uM incubated for 2 hrs by fluorescence based assay. In outline:
as §1

The target in a further experiment is T2, Adenosine receptor A1 (Rattus norvegicus, UniProt P25099).
T2 sequence (P25099 whole entry): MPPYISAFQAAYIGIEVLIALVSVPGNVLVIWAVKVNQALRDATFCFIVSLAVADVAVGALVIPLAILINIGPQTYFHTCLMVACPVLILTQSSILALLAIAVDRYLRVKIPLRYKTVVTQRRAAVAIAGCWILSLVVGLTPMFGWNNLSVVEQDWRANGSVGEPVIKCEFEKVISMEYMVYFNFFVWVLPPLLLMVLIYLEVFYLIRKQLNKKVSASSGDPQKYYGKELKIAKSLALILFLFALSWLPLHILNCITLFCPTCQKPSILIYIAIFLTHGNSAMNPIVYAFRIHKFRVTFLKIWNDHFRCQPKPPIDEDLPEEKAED
Put plainly: Displacement of [3H]DPCPX from rat brain cortical membrane A1AR assessed as GTP shift. Background: In a radioligand displacement assay an active substance lowers the binding of a labelled ligand.

On to `O=C(Nc1nc(-c2ccccc2)c(-c2nc3ccccc3c(=O)n2-c2ccc(Cl)cc2)s1)c1ccco1`, for which the results for the EC50 at Adenosine receptor A3 [1], on Adenosine receptor A3 [2] and at Adenosine receptor A3 [3] were 57 nM, 5.3 nM and 1720 nM, respectively.

Turning to `Cc1ccc(C(=O)c2sc(NC(=O)c3ccco3)nc2-c2ccccc2)cc1`, at Adenosine receptor A1, the GTP shift was 1.3.

For `COc1ccc(C(=O)Nc2nc(-c3ccccc3)c(C(=O)c3ccc(C)cc3)s2)cc1`, the GTP shift at Adenosine receptor A1 came out at 1.

Turning to `O=C(Nc1nc(-c2ccccc2)c(C(=O)c2ccc(Cl)cc2)s1)c1ccccc1`, on Adenosine receptor A1, the GTP shift worked out at 1.

As to `O=C(Nc1nc(-c2ccccc2)c(C(=O)c2ccc(F)cc2F)s1)c1ccccc1`, at Adenosine receptor A1, the GTP shift worked out at 0.9.

The values above are taken from BindingDB's records for doi:10.1016/j.ejmech.2019.111879 (University of Bonn, 2020).
